Experimental data reported in ChEMBL document CHEMBL1125189, “Relaxant activity of 6-cyano-2,2-dimethyl-2H-1-benzopyran-4-carboxamides and -thiocarboxamides and their analogues in guinea pig trachealis” (J Med Chem, 1991).

Tests used:
Cavia porcellus [1] = organism: Cavia porcellus; assay: Inhibition of spontaneous tone in guinea pig tracheal spirals; format: functional, Trachea
In short: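 Guinea pig tracheal spiral strips held isometrically in oxygenated Krebs solution. Intrinsic activity is the ratio of maximum relaxation to the isoprenaline maximum, given as an arithmetic mean.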

Cavia porcellus [2] = organism: Cavia porcellus; assay: Evaluated by measuring inhibition of spontaneous tone in guinea pig tracheal spirals; format: functional, Trachea
In short: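 Guinea pig tracheal spiral strips held isometrically in oxygenated Krebs solution. […] It is generally a geometric mean of ≥3 determinations, except where IC50 >15 μM. Intrinsic activity is the ratio of maximum relaxation to the isoprenaline maximum, given as an arithmetic mean.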

Cavia porcellus [3] = assay: Inhibition of Histamine-induced bronchospasm was measured by measuring % prolongation of collapse time of guinea pig at different intervals of time at a peroral dose of 20 mg/kg (time between dose and challenge 60 min); format: functional; conditions: route oral
In short: (§1)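 Male guinea pigs (400-460 g) were dosed orally with compound or vehicle and placed in a ca. 8-L chamber. At set times after dosing they were challenged for 4 min with aerosol from 5 mM histamine diphosphate, generated over 20 s by ultrasonic nebulizer. Time from aerosol to collapse was recorded. Data are means ± SE.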

Cavia porcellus [4] = assay: Inhibition of Histamine-induced bronchospasm was measured by measuring % prolongation of collapse time of guinea pig at different intervals of time at a peroral dose of 20 mg/kg (time between dose and challenge 30 min); format: functional; conditions: route oral; in short: as §1
Cavia porcellus [5] = assay: Inhibition of Histamine-induced bronchospasm was measured by measuring % prolongation of collapse time of guinea pig at different intervals of time at a peroral dose of 20 mg/kg (time between dose and challenge 15 min); format: functional; conditions: route oral; in short: as §1
Cavia porcellus [6] = assay: Inhibition of Histamine-induced bronchospasm was measured by measuring % prolongation of collapse time of guinea pig at different intervals of time at a peroral dose of 5 mg/kg (time between dose and challenge 60 min); format: functional; conditions: route oral; in short: as §1
Cavia porcellus [7] = organism: Cavia porcellus; assay: Inhibition of Histamine-induced bronchospasm was measured by measuring % prolongation of collapse time of guinea pig; format: functional; in short: as §1
Cavia porcellus [8] = assay: Inhibition of Histamine-induced bronchospasm was measured by measuring % prolongation of collapse time of guinea pig at different intervals of time at a peroral dose of 20 mg/kg (time between dose and challenge 90 min); format: functional; conditions: route oral; in short: as §1
Cavia porcellus [9] = assay: Inhibition of Histamine-induced bronchospasm was measured by measuring % prolongation of collapse time of guinea pig at different intervals of time at a peroral dose of 20 mg/kg (time between dose and challenge 120 min); format: functional; conditions: route oral; in short: as §1
Cavia porcellus [10] = assay: Inhibition of Histamine-induced bronchospasm was measured by measuring % prolongation of collapse time of guinea pig at different intervals of time at a peroral dose of 10 mg/kg (time between dose and challenge 60 min); format: functional; conditions: route oral; in short: as §1
Cavia porcellus [11] = assay: Inhibition of Histamine-induced bronchospasm was measured by measuring % prolongation of collapse time of guinea pig at different intervals of time at a peroral dose of 10 mg/kg (time between dose and challenge 15 min); format: functional; conditions: route oral; in short: as §1

Row | Structure (SMILES) | IC50 (Cavia porcellus [1]; Cavia porcellus, Trachea) [µM] | Intinsic activity (Cavia porcellus [2]) | further results
1 | CC(C)(C)/N=C(\S)C1c2cc(C#N)ccc2OC(C)(C)C1O (stereo in doubt; 11a) | > 20 | 0.3 | 
2 | C/N=C(\S)C1c2cc(C#N)ccc2OC(C)(C)C1O (trans isomer) |  | 0.93 | IC50 (Cavia porcellus [1]): 5.6 µM
3 | C/N=C(\S)C1=C(O)C(C)(C)Oc2ccc(C#N)cc21 |  | 0.69 | 
4 | CC1(C)Oc2ccc(C#N)cc2C(/C(S)=N/c2ccccc2)=C1O | 0.25 | 0.99 | Prolongation (Cavia porcellus [4]): 14%; Prolongation (Cavia porcellus [5]): 63%; Prolongation (Cavia porcellus [3]): 10%
5 | CC(C)(C)/N=C(\S)C1=CC(C)(C)Oc2ccc(C#N)cc21 | > 20 | 0 | 
6 | CC1(C)Oc2ccc(C#N)cc2C(/C(S)=N/c2ccccc2)C1O (trans isomer) |  | 0.82 | IC50 (Cavia porcellus [1]): 3.4 µM
7 | CC1(C)Oc2ccc(C#N)cc2C(/C(S)=N/c2ccccc2)C1O (cis isomer) |  | 0.14 | IC50 (Cavia porcellus [1]): > 20 µM
8 | CO/C(=N\c1ccccc1)C1=C(O)C(C)(C)Oc2ccc(C#N)cc21 |  | 0.82 | Prolongation (Cavia porcellus [6]): 1%
9 | CC1(C)Oc2ccc(C#N)cc2C(/C(S)=N/c2ccc(F)cc2)=C1O |  | 0.88 | 
10 | CC(C)(C)/N=C(\S)C1=C(O)C(C)(C)Oc2ccc(C#N)cc21 | 4.35 | 0.93 | 
11 | CC1(C)Oc2ccc(C#N)cc2C(N2CCCC2=O)C1O (stereo not given) [CROMAKALIM] |  | 0.89 | Prolongation (Cavia porcellus [7]): 174%
12 | CC(C)(C)/N=C(\S)C1c2cc(C#N)ccc2OC(C)(C)C1O (stereo in doubt; 11b) |  | 0.79 | IC50 (Cavia porcellus [1]): 11.1 µM
13 | C/N=C(/S)C1=CC(C)(C)Oc2ccc(C#N)cc21 |  | 0.88 | Prolongation (Cavia porcellus [8]): 175%; Prolongation (Cavia porcellus [4]): 244%; Prolongation (Cavia porcellus [9]): 187%; Prolongation (Cavia porcellus [10]): 9%; Prolongation (Cavia porcellus [6]): 12%; Prolongation (Cavia porcellus [3]): 230%
14 | CC1(C)Oc2ccc(C#N)cc2C(F)(C(=O)Nc2ccccc2)C1=O (stereo not given) |  | 0.95 | Prolongation (Cavia porcellus [10]): 10%
15 | CSC(SC)=C1C(=O)C(C)(C)Oc2ccc(C#N)cc21 | > 20 |  | 
16 | CC1(C)Oc2ccc(C#N)cc2C(c2nc3ccccc3s2)=C1O | 1.36 | 0.96 | Prolongation (Cavia porcellus [3]): -1%
17 | CC1(C)Oc2ccc(C#N)cc2C(C(=O)Nc2ccccc2)=C1O |  | 0.98 | Prolongation (Cavia porcellus [11]): -6%; Prolongation (Cavia porcellus [10]): -14%

The next lines start with results.

Row | IC50 (Cavia porcellus [1]; Cavia porcellus, Trachea) [µM] | Structure (SMILES) | Intinsic activity (Cavia porcellus [2]) | further results
18 | 6.4 | COc1ccc(NC(=S)C2=C(O)C(C)(C)Oc3ccc(C#N)cc32)cc1 | 0.6 | 
19 | > 20 | COC1=C(C(=O)Nc2ccccc2)c2cc(C#N)ccc2OC1(C)C |  | 
20 | 1.35 | CC(=O)OC1=C(C(=O)N(C(C)=O)c2ccccc2)c2cc(C#N)ccc2OC1(C)C | 0.95 | Prolongation (Cavia porcellus [3]): 5%
21 | 1.14 | CC1(C)C=C(C(=O)Nc2ccccc2)c2cc(C#N)ccc2O1 | 0.86 | Prolongation (Cavia porcellus [3]): 34%
22 | 5.92 | C/N=C(\S)C1c2cc(C#N)ccc2OC(C)(C)C1O (cis isomer) | 0.84 | 
23 | > 20 | CC1(C)Oc2ccc(C#N)cc2C(C)(C(=O)Nc2ccccc2)C1=O (stereo not given) |  | 
24 | 1.2 | COc1ccc(NC(=O)C2=C(O)C(C)(C)Oc3ccc(C#N)cc32)cc1 | 0.94 | 
